Measurements as given in ChEMBL document CHEMBL5724801, “EUbOPEN Chemogenomics Library - Multiplex” (2024).
Values joined by “and” are separate entries in the source; they are usually repeats but may differ in a detail not shown here. Equal values may be shown once.

Test system: HEK-293T
Assay: Multiplex assay against HEK293T
Type: toxicity, cell-based
Settings: human
Summary of the method: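 Live cells carried four stains from seeding: Hoechst33342, BioTracker Green Microtubule Cytoskeleton Dye, MitoTracker Red and Annexin V Alexa Fluor 680. They were imaged on a CQ1 microscope at 37°C and 5% CO2 after compound addition. Using CellPathfinder machine-learning gating, cells were split into Hoechst high-intensity objects or normal cells, normal cells into healthy, pyknosed or fragmented nuclei, and pyknosed cells into mitotic or apoptotic; tubulin, mitochondrial-mass and membrane-permeability phenotypes are per cents of healthy-nucleus cells.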

[1] = 12 h, 1 µM, compound concentration 1 uM
[2] = 12 h, 10 µM, compound concentration 10 uM
[3] = 24 h, 1 µM, compound concentration 1 uM
[4] = 24 h, 10 µM, compound concentration 10 uM
[5] = 48 h, 1 µM, compound concentration 1 uM
[6] = 48 h, 10 µM, compound concentration 10 uM

## C[C@H]1[C@H]2CC[C@H]3[C@@H]4CC=C5C[C@@H](N(C)C)CC[C@]5(C)[C@H]4CC[C@]23CN1C [CONESSINE]
[1]
  Population Apoptotic (%): 35% and 48%
  Population Fragmented Nuclei (%): 5% and 4%
  Population Healthy Nuclei (%): 78% and 85%
  Population Hoechst High Intensity Objects (%): 6% and 8%
  Population Membrane Permeable-Phenotype (%): 0%
  Population Mitochondria Different-Phenotype (%): 39% and 58%
  Population Mitotic Cells (%): 65% and 51%
  Population Normal (%): 93% and 91%
  Population Pyknosed Nuclei (%): 16% and 10%
  Population Tubulin-Different-Phenotype (%): 26% and 22%
  Total Cell Count: 400 and 356
[2]
  Population Apoptotic (%): 35% and 59%
  Population Fragmented Nuclei (%): 6% and 7%
  Population Healthy Nuclei (%): 77% and 78%
  Population Hoechst High Intensity Objects (%): 6% and 9%
  Population Membrane Permeable-Phenotype (%): 1% and 0%
  Population Mitochondria Different-Phenotype (%): 56% and 62%
  Population Mitotic Cells (%): 65% and 40%
  Population Normal (%): 93% and 90%
  Population Pyknosed Nuclei (%): 15% and 14%
  Population Tubulin-Different-Phenotype (%): 38% and 30%
  Total Cell Count: 419 and 384
[3]
  Population Apoptotic (%): 26% and 25%
  Population Fragmented Nuclei (%): 9% and 8%
  Population Healthy Nuclei (%): 80% and 81%
  Population Hoechst High Intensity Objects (%): 5% and 4%
  Population Membrane Permeable-Phenotype (%): 1% and 0%
  Population Mitochondria Different-Phenotype (%): 22% and 34%
  Population Mitotic Cells (%): 73% and 75%
  Population Normal (%): 94% and 95%
  Population Pyknosed Nuclei (%): 10%
  Population Tubulin-Different-Phenotype (%): 17% and 16%
  Total Cell Count: 514 and 484
[4]
  Population Apoptotic (%): 27% and 47%
  Population Fragmented Nuclei (%): 9%
  Population Healthy Nuclei (%): 79% and 82%
  Population Hoechst High Intensity Objects (%): 6% and 9%
  Population Membrane Permeable-Phenotype (%): 1% and 0%
  Population Mitochondria Different-Phenotype (%): 38% and 43%
  Population Mitotic Cells (%): 72% and 52%
  Population Normal (%): 93% and 90%
  Population Pyknosed Nuclei (%): 11% and 7%
  Population Tubulin-Different-Phenotype (%): 28% and 24%
  Total Cell Count: 572 and 474
[5]
  Population Apoptotic (%): 30% and 36%
  Population Fragmented Nuclei (%): 9% and 10%
  Population Healthy Nuclei (%): 82% and 83%
  Population Hoechst High Intensity Objects (%): 2% and 4%
  Population Membrane Permeable-Phenotype (%): 1%
  Population Mitochondria Different-Phenotype (%): 18% and 20%
  Population Mitotic Cells (%): 69% and 63%
  Population Normal (%): 97% and 95%
  Population Pyknosed Nuclei (%): 7% and 5%
  Population Tubulin-Different-Phenotype (%): 12% and 11%
  Total Cell Count: 735 and 630
[6]
  Population Apoptotic (%): 27% and 36%
  Population Fragmented Nuclei (%): 14% and 10%
  Population Healthy Nuclei (%): 78% and 81%
  Population Hoechst High Intensity Objects (%): 4% and 5%
  Population Membrane Permeable-Phenotype (%): 1% and 0%
  Population Mitochondria Different-Phenotype (%): 23% and 32%
  Population Mitotic Cells (%): 72% and 63%
  Population Normal (%): 95% and 94%
  Population Pyknosed Nuclei (%): 6% and 7%
  Population Tubulin-Different-Phenotype (%): 15% and 17%
  Total Cell Count: 767 and 618

## CCCOc1ccc2[nH]cc(C3=CCNCC3)c2n1.Cl
[1]
  Population Apoptotic (%): 32% and 44%
  Population Fragmented Nuclei (%): 5% and 6%
  Population Healthy Nuclei (%): 81% and 82%
  Population Hoechst High Intensity Objects (%): 5% and 4%
  Population Membrane Permeable-Phenotype (%): 0%
  Population Mitochondria Different-Phenotype (%): 41% and 52%
  Population Mitotic Cells (%): 68% and 55%
  Population Normal (%): 94% and 95%
  Population Pyknosed Nuclei (%): 12% and 10%
  Population Tubulin-Different-Phenotype (%): 39% and 21%
  Total Cell Count: 416 and 344
[2]
  Population Apoptotic (%): 43% and 55%
  Population Fragmented Nuclei (%): 5% and 6%
  Population Healthy Nuclei (%): 78% and 82%
  Population Hoechst High Intensity Objects (%): 10% and 4%
  Population Membrane Permeable-Phenotype (%): 0%
  Population Mitochondria Different-Phenotype (%): 58% and 76%
  Population Mitotic Cells (%): 56% and 44%
  Population Normal (%): 89% and 95%
  Population Pyknosed Nuclei (%): 15% and 11%
  Population Tubulin-Different-Phenotype (%): 41%
  Total Cell Count: 446 and 387
[3]
  Population Apoptotic (%): 28% and 35%
  Population Fragmented Nuclei (%): 10% and 9%
  Population Healthy Nuclei (%): 76% and 80%
  Population Hoechst High Intensity Objects (%): 3% and 2%
  Population Membrane Permeable-Phenotype (%): 0% and 1%
  Population Mitochondria Different-Phenotype (%): 26% and 29%
  Population Mitotic Cells (%): 71% and 64%
  Population Normal (%): 96% and 97%
  Population Pyknosed Nuclei (%): 12% and 9%
  Population Tubulin-Different-Phenotype (%): 24% and 14%
  Total Cell Count: 558 and 425
[4]
  Population Apoptotic (%): 39% and 51%
  Population Fragmented Nuclei (%): 12% and 6%
  Population Healthy Nuclei (%): 74% and 81%
  Population Hoechst High Intensity Objects (%): 7% and 3%
  Population Membrane Permeable-Phenotype (%): 0%
  Population Mitochondria Different-Phenotype (%): 50% and 63%
  Population Mitotic Cells (%): 60% and 48%
  Population Normal (%): 92% and 96%
  Population Pyknosed Nuclei (%): 12% and 11%
  Population Tubulin-Different-Phenotype (%): 38% and 34%
  Total Cell Count: 583 and 502
[5]
  Population Apoptotic (%): 17% and 38%
  Population Fragmented Nuclei (%): 13% and 9%
  Population Healthy Nuclei (%): 79% and 82%
  Population Hoechst High Intensity Objects (%): 2% and 1%
  Population Membrane Permeable-Phenotype (%): 0% and 1%
  Population Mitochondria Different-Phenotype (%): 15% and 20%
  Population Mitotic Cells (%): 82% and 61%
  Population Normal (%): 97% and 98%
  Population Pyknosed Nuclei (%): 6% and 7%
  Population Tubulin-Different-Phenotype (%): 12% and 9%
  Total Cell Count: 872 and 657
[6]
  Population Apoptotic (%): 35% and 26%
  Population Fragmented Nuclei (%): 14% and 13%
  Population Healthy Nuclei (%): 76% and 80%
  Population Hoechst High Intensity Objects (%): 6% and 5%
  Population Membrane Permeable-Phenotype (%): 0%
  Population Mitochondria Different-Phenotype (%): 41% and 37%
  Population Mitotic Cells (%): 64% and 73%
  Population Normal (%): 93% and 94%
  Population Pyknosed Nuclei (%): 8% and 6%
  Population Tubulin-Different-Phenotype (%): 23% and 20%
  Total Cell Count: 776 and 733
